Results on 167 variants are retold here after the RNAGym collection of RNA variant scans (doi:10.1002/anie.201605470).

B1: Osa-1-4 twister ribozyme (parent)
chain: CCGCCUAACACUGCCAAUGCCGGUCCCAAGCCCGGAUAAAAGUGGAGGGGGCGG

In the data set the parent is B1. The data set is described as follows: self-cleavage, relative activity (ratio to wild type); higher = more cleavage; co-transcriptional. In short, it runs like this: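 A DNA template for a 54-nucleotide Oryza sativa twister ribozyme was synthesised with 97 % wild-type base and 1 % of each other base at the 48 positions downstream of the cleavage site. It was transcribed in vitro for 2 h at 37 °C, allowing co-transcriptional self-cleavage, then reverse-transcribed with a template-switching oligonucleotide, PCR-amplified and deep-sequenced. Cleavage status was scored from reads with or without upstream sequence. Relative activity is fraction cleaved normalised to wild type.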
Regarding G34A G42A, the self-cleavage amounted to 0.11.

Turning to G34A G42U, the self-cleavage was 0.05. For G34A G42C, the self-cleavage came to 0.08. In the case of G34A G45A, the self-cleavage came out at 0.15. To G34A G45U belongs 0.09. With G34A G45C, the self-cleavage is 0.06. To G35U U18C belongs 0.5; to G35U U18G, 0.77. As for G35U U18A, the figure is 0.8; as for C33U U43C, 0.09. With C33U U43G, the self-cleavage is 0.09.

Turning to C33U U43A, the self-cleavage came to 0.19. To G35U U24A belongs 0.2; to G35U U24C, 0.08; to G35U U24G, 0.03. To G35A G51U belongs 0.12; to G35A G51C, 0.07; to G35A G51A, 0.25. As for G34C U43G, the figure is 0.07; as for G34C U43C, 0.1. Consider G34C U43A, for which the self-cleavage was found to be 0.09.

Regarding G34A U43A, the self-cleavage worked out at 0.22. As for G34A U43G, the figure is 0.1; as for G34A U43C, 0.19; as for G34A G50C, 0.6.

As to G34A G50U, the self-cleavage stood at 0.83. With G34A G50A, the self-cleavage was 0.29.

On to G34A U18A, for which the self-cleavage was determined as 0.73. To G34A U18C belongs 0.43; to G34A U18G, 0.71; to G35A G47C, 0.11. Regarding G35A G47A, the self-cleavage came out at 0.27. To G35A G47U belongs 0.18. Turning to G34C G51U, the self-cleavage was found to be 0.06.

Consider G34C G51C, for which the self-cleavage amounted to 0.06. On to G34C G51A, for which the self-cleavage was 0.1. With G35C G45C, the self-cleavage worked out at 0.07. Consider G35C G45U, for which the self-cleavage is 0.05.

Regarding G35C G45A, the self-cleavage came to 0.05. As for G35C G44U, the figure is 0.26. As for G35C G44A, the figure is 0.25; as for G35C G44C, 0.45.

In the case of G34C U12G, the self-cleavage was 0.08.

As to G34C U12A, the self-cleavage was determined as 0.1. Consider G34C U12C, for which the self-cleavage is 0.1. To G35U G50U belongs 0.92; to G35U G50A, 0.35; to G35U G50C, 0.79. To G35U U43C belongs 0.21. For the variant G35U U43G, the self-cleavage came to 0.12. As for G35U U43A, the figure is 0.44; as for G34C G53A, 0.09.

On to G34C G53C, for which the self-cleavage worked out at 0.09. As for G34C G53U, the self-cleavage is 0.07.

Regarding G35A G44U, the self-cleavage was found to be 0.71.

Consider G35A G44C, for which the self-cleavage turned out to be 0.76.

For the variant G35A G44A, the self-cleavage is 0.8. In the case of G34A G44C, the self-cleavage was determined as 0.58. Turning to G34A G44A, the self-cleavage turned out to be 0.69.

For G34A G44U, the self-cleavage was found to be 0.58. Take G35A G53A: the self-cleavage was 0.68. In the case of G35A G53C, the self-cleavage came out at 0.08. To G35A G53U belongs 0.22. To G35A belongs 0.9; to G35U, 0.9. Turning to G35C, the self-cleavage is 0.72. G34A G54A: the self-cleavage stood at 0.64. As to G34A G54C, the self-cleavage was 0.7. For the variant G34A G54U, the self-cleavage was 0.7.

In the case of A36C A41U, the self-cleavage came out at 0.91. To A36C A41G belongs 0.13; to A36C A41C, 0.6.

Consider G34C G35U, for which the self-cleavage amounted to 0.28. With G34C G35A, the self-cleavage was found to be 0.39. Turning to G34C G35C, the self-cleavage is 0.11. As to A36C A7G, the self-cleavage worked out at 0.11.

Take A36C A7U: the self-cleavage was found to be 0.05. To A36C A7C belongs 0.05. To G35C G50U belongs 0.17; to G35C G50A, 0.24; to G35C G50C, 0.1. As to G34U U18C, the self-cleavage is 0.31. Turning to G34U U18A, the self-cleavage amounted to 0.64. Regarding G34U U18G, the self-cleavage came out at 0.58.

Regarding G35C U12C, the self-cleavage is 0.09.

Take G35C U12G: the self-cleavage was determined as 0.07. To G35C U12A belongs 0.08. Regarding G34U G42U, the self-cleavage is 0.07.

Take G34U G42A: the self-cleavage was 0.13. To G34U G42C belongs 0.08; to G35A G50C, 0.78; to G35A G50U, 0.9. Consider G35A G50A, for which the self-cleavage amounted to 0.35. As for G35C U24C, the figure is 0.05; as for G35C U24A, 0.06; as for G35C U24G, 0.01.

Turning to C33U G51U, the self-cleavage is 0.13. As for C33U G51C, the figure is 0.08; as for C33U G51A, 0.35. To G35U G53C belongs 0.07; to G35U G53A, 0.62; to G35U G53U, 0.17. To G34C G50U belongs 0.41; to G34C G50C, 0.19; to G34C G50A, 0.23. In the case of G34U G54U, the self-cleavage turned out to be 0.49. As for G34U G54A, the figure is 0.39; as for G34U G54C, 0.57; as for G35A U37A, 1.05. To G35A U37C belongs 0.92. To G35A U37G belongs 0.89. Consider G35A G48A, for which the self-cleavage stood at 0.12. To G35A G48U belongs 0.09; to G35A G48C, 0.1. Consider G34U G45U, for which the self-cleavage was 0.08. As for G34U G45C, the self-cleavage was 0.05.

Turning to G34U G45A, the self-cleavage came out at 0.09. As to C33U G54C, the self-cleavage came to 0.61. As for C33U G54U, the figure is 0.68. With C33U G54A, the self-cleavage stood at 0.57. For the variant G34U G48U, the self-cleavage was 0.05.

Regarding G34U G48A, the self-cleavage was 0.07. Consider G34U G48C, for which the self-cleavage stood at 0.07. With G34C G45A, the self-cleavage came to 0.05. As for G34C G45C, the figure is 0.06; as for G34C G45U, 0.06. On to G35A G45C, for which the self-cleavage worked out at 0.06. As for G35A G45A, the self-cleavage amounted to 0.31.

On to G35A G45U, for which the self-cleavage stood at 0.15. Take C33U U37C: the self-cleavage came to 0.88.

On to C33U U37G, for which the self-cleavage came out at 0.9. As for C33U U37A, the figure is 0.87; as for G35U G45A, 0.19. G35U G45U: the self-cleavage stood at 0.09. G35U G45C: the self-cleavage is 0.06. As for G34U U12A, the figure is 0.14; as for G34U U12C, 0.14; as for G34U U12G, 0.05. Regarding G35U U37G, the self-cleavage came to 0.89. To G35U U37A belongs 0.92. To G35U U37C belongs 0.94; to G35C G47C, 0.05; to G35C G47A, 0.05. Consider G35C G47U, for which the self-cleavage stood at 0.05. G35U G42A: the self-cleavage worked out at 0.35. To G35U G42C belongs 0.11.

For the variant G35U G42U, the self-cleavage is 0.08. As for G35C G42C, the figure is 0.07; as for G35C G42U, 0.07; as for G35C G42A, 0.08. As for G35U G47C, the self-cleavage amounted to 0.07.

Regarding G35U G47A, the self-cleavage is 0.15. As for G35U G47U, the figure is 0.14. To G35C U37G belongs 0.9. As for G35C U37C, the figure is 0.94; as for G35C U37A, 0.93; as for G34A U24A, 0.18. Regarding G34A U24G, the self-cleavage stood at 0.03. With G34A U24C, the self-cleavage stood at 0.06. On to G34C G47U, for which the self-cleavage was determined as 0.06. Consider G34C G47A, for which the self-cleavage came out at 0.07. To G34C G47C belongs 0.05. Consider G34U G35C, for which the self-cleavage came out at 0.31.

Turning to G34U G35U, the self-cleavage came to 0.52. As for G34U G35A, the figure is 0.6; as for G35C G49U, 0.05. As for G35C G49A, the figure is 0.05.
